Laboratory results: ChEMBL document CHEMBL4011617, “Ugi Reaction-Derived α-Acyl Aminocarboxamides Bind to Phosphatidylinositol 3-Kinase-Related Kinases, Inhibit HSF1-Dependent Heat Shock Response, and Induce Apoptosis in Multiple Myeloma Cells” (J Med Chem, 2017)
Activity calls are given as the source filed them. The rule behind the calls is not given here.

Tests used:
[1] = target: CCR4-NOT transcription complex subunit 2 (Homo sapiens) (UniProt Q9NZN8); test: Binding affinity to CCR4-NOT transcription complex subunit 2 in human INA-6 cells after 3 hrs by nanoLC-MS/MS method; assay type: cell-based
Method in brief: (§1)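 The biotinylated inhibitor was loaded on streptavidin beads, with empty beads as the control. Eluates were trypsin-digested and run by nanoLC-MS/MS. Inhibitor/control ratios came from label-free quantification, taken as medians of five biological replicates. Enrichment was called at Benjamini-Hochberg-adjusted limma p < 0.02.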

[2] = target: Conserved oligomeric Golgi complex subunit 1 (Homo sapiens) (UniProt Q8WTW3); test: Binding affinity to COG1 in human INA-6 cells after 3 hrs by nanoLC-MS/MS method; assay type: cell-based; method in brief: as §1
[3] = target: CCR4-NOT transcription complex subunit 9 (Homo sapiens) (UniProt Q92600); test: Binding affinity to RCD1 protein in human INA-6 cells after 3 hrs by nanoLC-MS/MS method; assay type: cell-based; method in brief: as §1
[4] = target: Stalled ribosome sensor GCN1 (Homo sapiens) (UniProt Q92616); test: Binding affinity to GCN1 protein in human INA-6 cells after 3 hrs by nanoLC-MS/MS method; assay type: cell-based; method in brief: as §1
[5] = target: DNA-dependent protein kinase catalytic subunit (Homo sapiens) (UniProt P78527); test: Binding affinity to PRKDC protein in human INA-6 cells after 3 hrs by nanoLC-MS/MS method; assay type: cell-based; method in brief: as §1
[6] = target: DNA-dependent protein kinase catalytic subunit (Homo sapiens) (UniProt P78527); test: Binding affinity to PRKDC protein in human INA-6 cells after 3 hrs by Western blot method; assay type: cell-based
Method in brief: (§2)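 INA-6 lysate was incubated with compound-coupled streptavidin beads or with beads only as the control. Captured-protein eluates were Western blotted with specific antibodies against DNA-PK, ATM, ATR or mTOR. H2AX staining or Ponceau S served as loading controls.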

[7] = target: MICOS complex subunit MIC25 (Homo sapiens) (UniProt Q9BRQ6); test: Binding affinity to MICOS complex subunit MIC25 in human INA-6 cells after 3 hrs by nanoLC-MS/MS method; assay type: cell-based; method in brief: as §1
[8] = target: CCR4-NOT transcription complex subunit 4 (Homo sapiens) (UniProt O95628); test: Binding affinity to CCR4-NOT transcription complex subunit 4 in human INA-6 cells after 3 hrs by nanoLC-MS/MS method; assay type: cell-based; method in brief: as §1
[9] = target: Serine/threonine-protein kinase mTOR (Homo sapiens) (UniProt P42345); test: Binding affinity to mTOR protein in human INA-6 cells after 3 hrs by Western blot method; assay type: cell-based; method in brief: as §2
[10] = target: Serine/threonine-protein kinase ATR (Homo sapiens) (UniProt Q13535); test: Binding affinity to ATR protein in human INA-6 cells after 3 hrs by Western blot method; assay type: cell-based; method in brief: as §2
[11] = target: Peflin (Homo sapiens) (UniProt Q9UBV8); test: Binding affinity to PEF1 protein in human INA-6 cells after 3 hrs by nanoLC-MS/MS method; assay type: cell-based; method in brief: as §1
[12] = target: MICOS complex subunit MIC60 (Homo sapiens) (UniProt Q16891); test: Binding affinity to MICOS complex subunit MIC60 in human INA-6 cells after 3 hrs by nanoLC-MS/MS method; assay type: cell-based; method in brief: as §1
[13] = system: INA-6; test: Inhibition of heat shock response in human INA-6 cells assessed as reduction in HSF-1 mediated upregulation of the heat shock protein HSP27 at 50 uM preincubated for 4 hrs followed by HSP90 inhibitor and HSR inducer NVP-AUY922 addition measured after 4 hrs by Western blot method; assay type: functional, cell-based
Method in brief: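 INA-6 myeloma cells pretreated with test compound for 4 h, then co-treated with the HSP90 inhibitor/HSR inducer NVP-AUY922 for a further 4 h. Cells harvested; HSP72, HSP27, HSF1 or phospho-HSF1 probed by Western blot with β-actin as loading control. DMSO-only cells were the negative control; NVP-AUY922-only cells were the positive control.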

[14] = target: MICOS complex subunit MIC10 (Homo sapiens) (UniProt Q5TGZ0); test: Binding affinity to MICOS complex subunit MIC10 in human INA-6 cells after 3 hrs by nanoLC-MS/MS method; assay type: cell-based; method in brief: as §1
[15] = target: Serine-protein kinase ATM (Homo sapiens) (UniProt Q13315); test: Binding affinity to ATM protein in human INA-6 cells after 3 hrs by Western blot method; assay type: cell-based; method in brief: as §2
[16] = target: Brefeldin A-inhibited guanine nucleotide-exchange protein 2 (Homo sapiens) (UniProt Q9Y6D5); test: Binding affinity to BIG2 protein in human INA-6 cells after 3 hrs by nanoLC-MS/MS method; assay type: cell-based; method in brief: as §1
[17] = target: Serine/threonine-protein phosphatase 6 regulatory subunit 1 (Homo sapiens) (UniProt Q9UPN7); test: Binding affinity to PP6R1 protein in human INA-6 cells after 3 hrs by nanoLC-MS/MS method; assay type: cell-based; method in brief: as §1
[18] = target: CCR4-NOT transcription complex subunit 7 (Homo sapiens) (UniProt Q9UIV1); test: Binding affinity to CCR4-NOT transcription complex subunit 7 in human INA-6 cells after 3 hrs by nanoLC-MS/MS method; assay type: cell-based; method in brief: as §1
[19] = target: Survival motor neuron protein (Homo sapiens) (UniProt Q16637); test: Binding affinity to survival motor neuron protein in human INA-6 cells after 3 hrs by nanoLC-MS/MS method; assay type: cell-based; method in brief: as §1
[20] = target: Mitogen-activated protein kinase kinase kinase 6 (Homo sapiens) (UniProt O95382); test: Binding affinity to MAP3K6 in human INA-6 cells after 3 hrs by nanoLC-MS/MS method; assay type: cell-based; method in brief: as §1
[21] = target: Serine/threonine-protein kinase ATR (Homo sapiens) (UniProt Q13535); test: Binding affinity to ATR protein in human INA-6 cells after 3 hrs by nanoLC-MS/MS method; assay type: cell-based; method in brief: as §1

Chain of Serine/threonine-protein kinase ATR (Homo sapiens) (Q13535 whole entry, looked up): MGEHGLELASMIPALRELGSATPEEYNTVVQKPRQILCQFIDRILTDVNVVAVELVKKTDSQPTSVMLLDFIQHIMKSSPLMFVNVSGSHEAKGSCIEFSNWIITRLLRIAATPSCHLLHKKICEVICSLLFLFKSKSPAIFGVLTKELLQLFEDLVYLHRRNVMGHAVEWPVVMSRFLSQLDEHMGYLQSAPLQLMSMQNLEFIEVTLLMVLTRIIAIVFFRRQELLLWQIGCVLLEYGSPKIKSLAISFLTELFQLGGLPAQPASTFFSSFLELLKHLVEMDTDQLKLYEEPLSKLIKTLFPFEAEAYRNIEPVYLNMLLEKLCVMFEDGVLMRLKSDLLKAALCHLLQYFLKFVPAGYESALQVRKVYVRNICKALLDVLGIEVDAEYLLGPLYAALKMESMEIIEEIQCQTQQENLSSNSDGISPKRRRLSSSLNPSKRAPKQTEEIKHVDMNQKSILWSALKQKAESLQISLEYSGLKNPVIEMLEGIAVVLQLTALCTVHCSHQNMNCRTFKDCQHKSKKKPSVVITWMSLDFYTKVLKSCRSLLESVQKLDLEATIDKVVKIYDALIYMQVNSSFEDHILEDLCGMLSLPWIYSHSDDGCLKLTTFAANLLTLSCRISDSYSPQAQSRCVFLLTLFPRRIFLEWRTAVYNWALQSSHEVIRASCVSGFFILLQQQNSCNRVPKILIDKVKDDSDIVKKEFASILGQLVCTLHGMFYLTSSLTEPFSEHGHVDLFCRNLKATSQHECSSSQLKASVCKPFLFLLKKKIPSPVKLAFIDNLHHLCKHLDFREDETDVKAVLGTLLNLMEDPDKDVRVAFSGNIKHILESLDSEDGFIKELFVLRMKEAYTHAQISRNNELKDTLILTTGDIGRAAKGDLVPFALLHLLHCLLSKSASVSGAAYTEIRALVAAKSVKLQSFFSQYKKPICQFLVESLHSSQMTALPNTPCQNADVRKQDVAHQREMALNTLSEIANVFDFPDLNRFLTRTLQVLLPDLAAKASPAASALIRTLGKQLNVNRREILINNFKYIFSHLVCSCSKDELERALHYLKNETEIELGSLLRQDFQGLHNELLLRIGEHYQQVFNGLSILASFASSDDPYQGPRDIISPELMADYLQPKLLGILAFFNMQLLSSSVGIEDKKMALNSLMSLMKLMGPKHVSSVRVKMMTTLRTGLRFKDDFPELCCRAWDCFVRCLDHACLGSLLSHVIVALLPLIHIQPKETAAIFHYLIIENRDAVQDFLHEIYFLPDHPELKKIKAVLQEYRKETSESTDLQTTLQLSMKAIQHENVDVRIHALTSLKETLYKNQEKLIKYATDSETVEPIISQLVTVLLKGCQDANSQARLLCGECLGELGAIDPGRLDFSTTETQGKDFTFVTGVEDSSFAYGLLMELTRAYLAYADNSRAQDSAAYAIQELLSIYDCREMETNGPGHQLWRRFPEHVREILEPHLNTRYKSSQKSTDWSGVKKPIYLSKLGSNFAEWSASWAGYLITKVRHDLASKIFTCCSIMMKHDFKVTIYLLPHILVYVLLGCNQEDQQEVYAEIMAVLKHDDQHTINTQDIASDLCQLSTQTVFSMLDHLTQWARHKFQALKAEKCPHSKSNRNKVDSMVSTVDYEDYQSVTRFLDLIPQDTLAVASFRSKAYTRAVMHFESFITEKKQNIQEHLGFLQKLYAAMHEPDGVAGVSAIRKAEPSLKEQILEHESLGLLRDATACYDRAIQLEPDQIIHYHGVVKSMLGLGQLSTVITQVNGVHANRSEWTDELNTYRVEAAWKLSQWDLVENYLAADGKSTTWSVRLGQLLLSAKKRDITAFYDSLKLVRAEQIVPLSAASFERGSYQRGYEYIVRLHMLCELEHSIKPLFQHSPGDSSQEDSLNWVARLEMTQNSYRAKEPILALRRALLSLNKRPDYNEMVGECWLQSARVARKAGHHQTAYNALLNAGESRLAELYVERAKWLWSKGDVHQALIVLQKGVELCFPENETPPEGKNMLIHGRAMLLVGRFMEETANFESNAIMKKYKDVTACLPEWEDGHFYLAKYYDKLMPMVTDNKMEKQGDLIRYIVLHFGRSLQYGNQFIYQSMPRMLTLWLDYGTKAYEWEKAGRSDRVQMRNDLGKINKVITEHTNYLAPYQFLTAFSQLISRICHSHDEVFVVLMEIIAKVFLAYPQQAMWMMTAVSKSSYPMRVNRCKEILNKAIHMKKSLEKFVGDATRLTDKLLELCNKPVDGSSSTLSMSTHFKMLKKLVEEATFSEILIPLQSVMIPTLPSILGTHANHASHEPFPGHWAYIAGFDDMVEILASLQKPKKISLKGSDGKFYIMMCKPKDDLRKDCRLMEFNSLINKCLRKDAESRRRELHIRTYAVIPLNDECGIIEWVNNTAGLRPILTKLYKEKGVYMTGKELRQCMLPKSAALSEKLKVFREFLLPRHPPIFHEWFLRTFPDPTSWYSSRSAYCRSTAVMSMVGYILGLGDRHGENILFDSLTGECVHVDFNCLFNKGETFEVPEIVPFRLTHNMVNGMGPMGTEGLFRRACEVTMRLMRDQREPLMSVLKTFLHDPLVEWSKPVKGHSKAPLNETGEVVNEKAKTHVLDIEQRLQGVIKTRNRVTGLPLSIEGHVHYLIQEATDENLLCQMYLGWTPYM
Chain of Conserved oligomeric Golgi complex subunit 1 (Homo sapiens) (Q8WTW3 whole entry, one chain of several): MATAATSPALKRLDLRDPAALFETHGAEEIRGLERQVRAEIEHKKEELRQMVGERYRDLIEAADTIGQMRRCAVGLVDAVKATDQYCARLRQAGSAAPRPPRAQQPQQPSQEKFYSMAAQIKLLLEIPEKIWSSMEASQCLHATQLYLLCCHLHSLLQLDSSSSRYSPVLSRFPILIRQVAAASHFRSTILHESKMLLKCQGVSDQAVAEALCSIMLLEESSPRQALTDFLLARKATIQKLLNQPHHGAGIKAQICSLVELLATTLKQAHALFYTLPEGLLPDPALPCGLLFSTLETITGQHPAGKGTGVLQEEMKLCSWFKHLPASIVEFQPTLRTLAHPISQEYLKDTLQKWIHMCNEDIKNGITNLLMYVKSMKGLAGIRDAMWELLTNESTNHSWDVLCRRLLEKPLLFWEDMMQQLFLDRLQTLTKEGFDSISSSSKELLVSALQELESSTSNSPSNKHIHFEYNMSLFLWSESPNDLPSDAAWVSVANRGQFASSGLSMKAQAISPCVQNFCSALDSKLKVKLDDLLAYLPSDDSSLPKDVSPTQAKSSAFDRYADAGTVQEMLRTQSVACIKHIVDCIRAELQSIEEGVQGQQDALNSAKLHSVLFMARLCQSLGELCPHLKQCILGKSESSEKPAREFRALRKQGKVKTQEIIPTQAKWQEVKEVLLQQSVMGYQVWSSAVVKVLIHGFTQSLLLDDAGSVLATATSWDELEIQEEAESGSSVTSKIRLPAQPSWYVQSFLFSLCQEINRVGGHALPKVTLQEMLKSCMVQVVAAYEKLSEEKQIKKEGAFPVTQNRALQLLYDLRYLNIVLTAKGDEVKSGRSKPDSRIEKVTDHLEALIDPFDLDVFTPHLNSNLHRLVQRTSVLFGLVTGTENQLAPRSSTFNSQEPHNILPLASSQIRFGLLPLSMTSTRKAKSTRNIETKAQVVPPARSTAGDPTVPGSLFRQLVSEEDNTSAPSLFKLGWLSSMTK
Chain of Peflin (Homo sapiens) (Q9UBV8 whole entry): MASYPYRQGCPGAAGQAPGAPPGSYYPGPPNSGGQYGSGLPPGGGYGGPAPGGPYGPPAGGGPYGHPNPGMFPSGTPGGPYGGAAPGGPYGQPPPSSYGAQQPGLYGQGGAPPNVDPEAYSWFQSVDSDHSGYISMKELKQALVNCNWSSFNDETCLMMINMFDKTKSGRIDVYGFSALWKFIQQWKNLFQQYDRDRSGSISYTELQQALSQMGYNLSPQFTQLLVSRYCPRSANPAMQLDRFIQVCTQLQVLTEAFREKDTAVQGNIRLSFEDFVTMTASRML
Chain of Serine/threonine-protein phosphatase 6 regulatory subunit 1 (Homo sapiens) (Q9UPN7 whole entry): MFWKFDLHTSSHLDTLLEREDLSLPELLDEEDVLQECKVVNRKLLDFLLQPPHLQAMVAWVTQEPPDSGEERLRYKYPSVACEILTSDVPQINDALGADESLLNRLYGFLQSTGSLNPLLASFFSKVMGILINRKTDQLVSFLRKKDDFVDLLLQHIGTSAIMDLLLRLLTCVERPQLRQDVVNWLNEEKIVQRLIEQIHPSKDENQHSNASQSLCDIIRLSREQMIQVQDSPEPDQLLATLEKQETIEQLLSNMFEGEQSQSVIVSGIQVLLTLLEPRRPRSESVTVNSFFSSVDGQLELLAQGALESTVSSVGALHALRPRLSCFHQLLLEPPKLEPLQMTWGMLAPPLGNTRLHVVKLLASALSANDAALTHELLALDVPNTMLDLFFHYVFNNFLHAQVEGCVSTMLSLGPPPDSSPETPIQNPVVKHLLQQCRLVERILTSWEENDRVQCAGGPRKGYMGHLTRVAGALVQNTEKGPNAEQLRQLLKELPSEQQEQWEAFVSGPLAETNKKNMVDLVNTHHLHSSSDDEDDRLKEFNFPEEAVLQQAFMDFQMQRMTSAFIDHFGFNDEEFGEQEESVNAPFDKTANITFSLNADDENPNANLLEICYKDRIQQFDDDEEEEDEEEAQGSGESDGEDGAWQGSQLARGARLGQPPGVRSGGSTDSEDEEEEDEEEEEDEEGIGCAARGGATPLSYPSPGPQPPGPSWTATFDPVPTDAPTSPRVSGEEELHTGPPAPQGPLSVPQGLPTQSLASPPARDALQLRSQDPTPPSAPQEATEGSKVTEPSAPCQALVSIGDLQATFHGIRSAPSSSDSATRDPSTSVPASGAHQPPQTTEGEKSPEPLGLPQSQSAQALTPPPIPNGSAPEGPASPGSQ
Chain of CCR4-NOT transcription complex subunit 9 (Homo sapiens) (Q92600 whole entry, one chain of several): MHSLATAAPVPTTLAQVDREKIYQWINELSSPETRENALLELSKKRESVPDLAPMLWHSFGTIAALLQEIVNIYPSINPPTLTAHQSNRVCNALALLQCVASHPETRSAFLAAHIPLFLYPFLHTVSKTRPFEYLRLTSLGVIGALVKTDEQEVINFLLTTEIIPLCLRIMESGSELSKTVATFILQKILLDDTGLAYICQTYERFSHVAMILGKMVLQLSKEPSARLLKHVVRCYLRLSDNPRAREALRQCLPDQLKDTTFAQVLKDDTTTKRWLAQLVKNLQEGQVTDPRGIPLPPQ

SMILES	Activity [1]	Activity [2]	Activity [3]	Activity [4]	Activity [5]	Activity [7]	Activity [8]	Activity [11]	Activity [12]	activity call (active/not active) for inhibition of HSP27 upregulation [13]	Activity [14]	Activity [16]	Activity [17]	Activity [18]	Activity [19]	Activity [20]	Activity [21]	other results
O=C(CCCC[C@@H]1SC[C@@H]2NC(=O)N[C@@H]21)NCCOCCOCCNCCOc1ccc(C(C(=O)NCc2ccccc2)N(C(=O)CCc2ccc(O)cc2)C2CC2)cc1 (mixture of isomers)	Active	Active	Active	Active	Active	Active	Active	Active	Active	inactive	Active	Active	Active	Active	Active	Active	Active	Activity [6]: Active; Activity [9]: Active; Activity [10]: Active; Activity [15]: Active
O=C(CCCC[C@@H]1SC[C@@H]2NC(=O)N[C@@H]21)NCCOCCOCCNCCOc1ccc(C(C(=O)NCc2ccccc2)N(C(=O)CCc2ccccc2)C2CC2)cc1 (mixture of isomers)	Active	Active	Active	Active	Active	Active	Active	Active	Active	inactive	Active	Active	Active	Active	Active	Active	Active	–
